Test results taken from ChEMBL document CHEMBL3259731, “Design, synthesis, and biological evaluation of novel FAK scaffold inhibitors targeting the FAK-VEGFR3 protein-protein interaction” (Eur J Med Chem, 2014).
Activity calls are given as the source filed them. The rule behind the calls is not given here.

Tests used:
[1] = test system: C8161; assay: Cytotoxicity against human C8161 cells assessed as growth inhibition at 50 uM after 72 hrs by MTS assay; format: functional, cell-based
Method in brief: (§1)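 MTS assay. Cells kept in DMEM with 10% FBS, plated at 5000 cells/well and left to attach overnight, then exposed to compound (screening at 50 µM) for 72 h at 37 °C. MTS reagent added for about 1 h, then absorbance read at 570 nm. Viability normalized to DMSO/untreated controls. Three independent experiments, 3–5 replicate wells per concentration.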

[2] = test system: MIA PaCa-2; assay: Cytotoxicity against human MIAPaCa2 cells transfected with retroviral expression vector pMSCV-LucSh assessed as growth inhibition at 50 uM after 72 hrs by MTS assay; format: functional, cell-based
Method in brief: (§2)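 Cells seeded at 5000/well, attached overnight, then given 50 µM of each analog for 72 h at 37 °C. MTS reagent added for about 1 h, absorbance read at 570 nm. Viability normalized to DMSO/untreated controls. Three independent experiments, each with 3–5 replicate wells per concentration. Cells kept in DMEM with 10% FBS.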

[3] = test system: A-375; assay: Cytotoxicity against human A375 cells assessed as growth inhibition at 50 uM after 72 hrs by MTS assay; format: functional, cell-based; method in brief: as §1
[4] = test system: PANC-1; assay: Cytotoxicity against human PANC1 cells transfected with retroviral expression vector pMSCV-LucSh assessed as growth inhibition at 50 uM after 72 hrs by MTS assay; format: functional, cell-based; method in brief: as §2
[5] = test system: MDA-MB-231; assay: Cytotoxicity against human MDA-MB-231 cells assessed as growth inhibition at 50 uM after 72 hrs by MTS assay; format: functional, cell-based; method in brief: as §1
[6] = test system: U-87MG ATCC; assay: Cytotoxicity against human U87 cells assessed as growth inhibition at 50 uM after 72 hrs by MTS assay; format: functional, cell-based; method in brief: as §1
[7] = target: Focal adhesion kinase 1 (Homo sapiens, UniProt Q05397); assay: Binding affinity to biotinylated human FAK FAT domain by biolayer interoferometry
Method in brief: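 Bio-layer interferometry on super streptavidin biosensor tips, pre-wetted in buffer for a baseline before FAT protein immobilization. Association and dissociation measured over 210 s at two small-molecule concentrations. Kon, Koff and Kd derived from the kinetic fits.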

Focal adhesion kinase 1, sequence (Q05397 2-1052 limits assumed): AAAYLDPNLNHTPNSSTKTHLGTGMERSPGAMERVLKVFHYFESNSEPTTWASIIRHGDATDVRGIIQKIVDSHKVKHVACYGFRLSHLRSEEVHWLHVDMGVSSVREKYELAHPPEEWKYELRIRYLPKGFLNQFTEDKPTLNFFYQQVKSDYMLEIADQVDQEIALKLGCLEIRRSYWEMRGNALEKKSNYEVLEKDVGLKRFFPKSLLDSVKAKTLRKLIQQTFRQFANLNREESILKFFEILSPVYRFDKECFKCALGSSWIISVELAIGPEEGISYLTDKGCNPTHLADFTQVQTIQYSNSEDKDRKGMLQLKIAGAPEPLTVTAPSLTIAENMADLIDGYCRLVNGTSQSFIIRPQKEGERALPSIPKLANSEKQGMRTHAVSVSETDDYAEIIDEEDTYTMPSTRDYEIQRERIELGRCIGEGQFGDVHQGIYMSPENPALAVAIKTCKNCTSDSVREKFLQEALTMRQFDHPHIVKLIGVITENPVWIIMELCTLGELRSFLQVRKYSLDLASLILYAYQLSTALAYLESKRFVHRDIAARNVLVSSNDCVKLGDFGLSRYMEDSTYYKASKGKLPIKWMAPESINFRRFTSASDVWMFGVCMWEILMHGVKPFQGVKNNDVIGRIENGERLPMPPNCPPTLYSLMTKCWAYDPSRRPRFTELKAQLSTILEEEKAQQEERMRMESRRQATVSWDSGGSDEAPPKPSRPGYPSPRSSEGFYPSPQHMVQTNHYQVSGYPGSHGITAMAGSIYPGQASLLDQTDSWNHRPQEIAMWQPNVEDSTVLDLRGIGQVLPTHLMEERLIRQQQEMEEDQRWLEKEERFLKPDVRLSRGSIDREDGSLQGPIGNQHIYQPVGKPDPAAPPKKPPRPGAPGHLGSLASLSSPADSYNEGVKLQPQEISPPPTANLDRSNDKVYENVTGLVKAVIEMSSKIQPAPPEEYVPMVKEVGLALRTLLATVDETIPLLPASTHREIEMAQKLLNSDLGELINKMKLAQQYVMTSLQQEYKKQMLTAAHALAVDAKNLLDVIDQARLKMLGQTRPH

Structure (SMILES) | growth inhibition (GI) [1] | growth inhibition (GI) [2] | growth inhibition (GI) [3] | growth inhibition (GI) [4] | growth inhibition (GI) [5] | growth inhibition (GI) [6] | Activity [7]
CCCCCCCCCCN(CCN(C)C)c1ccccn1 | Active | Active | Active | Active | Active | Active | –
CCCCCCCCN(CCN(C)C)c1ccccn1 | Active | Active | Active | Active | Active | Active | –
CCCCCCCCCCCCN(CCN(C)C)c1ccccn1 | Active | Active | Active | Active | Active | Active | –
CN(C)CCNc1ccccn1 | inactive | inactive | inactive | inactive | inactive | inactive | inactive
